Experimental data: ChEMBL document CHEMBL1129639, “Synthesis and cardiotonic activity of novel pyrimidine derivatives: crystallographic and quantum chemical studies” (J Med Chem, 1996)

Key:
[1] = species on record: Cavia porcellus; assay: Effect on the contractile force of spontaneously beating atria from Reserpine-treated guinea pigs as percentage variation from the control at concentration of 10E-5 M; format: functional
Method in brief: (§1)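 Atria from reserpine-treated guinea pigs (reserpine 2 mg/kg ip, 48 and 24 h before death; only tyramine-unresponsive preparations used). Bath solution at 29 °C, gassed 95% O2/5% CO2, pH 7.5, resting tension […]. After 90 min equilibration, compound added cumulatively, 5 min per concentration. Isometric developed-tension amplitude or beating rate given as % variation from untreated control. Mean ± SEM, 6-10 assays.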

[2] = species on record: Cavia porcellus; assay: Effect on the frequency rate of spontaneously beating atria from Reserpine-treated guinea pigs as percentage variation from the control at concentration of 10E-5 M; format: functional; method in brief: as §1
[3] = species on record: Cavia porcellus; assay: Effect on the contractile force of spontaneously beating atria from Reserpine-treated guinea pigs as percentage variation from the control at concentration of 3 x 10E-4 M; format: functional; method in brief: as §1
[4] = species on record: Cavia porcellus; assay: Compound was evaluated for its effect on the frequency rate of spontaneously beating atria from Reserpine-treated guinea pigs as percentage variation from the control at concentration of 3 x 10E-5 M; format: functional; method in brief: as §1
[5] = species on record: Cavia porcellus; assay: Effect on the contractile force of spontaneously beating atria from Reserpine-treated guinea pigs as percentage variation from the control at concentration of 10E-3 M; format: functional; method in brief: as §1
[6] = species on record: Cavia porcellus; assay: Effect on the frequency rate of spontaneously beating atria from Reserpine-treated guinea pigs as percentage variation from the control at concentration of 10E-3 M; format: functional; method in brief: as §1
[7] = species on record: Cavia porcellus; assay: Compound was evaluated for its effect on the frequency rate of spontaneously beating atria from Reserpine-treated guinea pigs as percentage variation from the control at concentration of 3 x 10E-4 M; format: functional; method in brief: as §1
[8] = species on record: Cavia porcellus; assay: Compound was evaluated for its effect on the frequency rate of spontaneously beating atria from Reserpine-treated guinea pigs as percentage variation from the control at concentration of 3 x 10E-6 M; format: functional; method in brief: as §1
[9] = species on record: Cavia porcellus; assay: Effect on the contractile force of spontaneously beating atria from Reserpine treated guinea pigs as percentage variation from the control at concentration of 10E-4 M; format: functional; method in brief: as §1
[10] = species on record: Cavia porcellus; assay: Effect on the contractile force of spontaneously beating atria from Reserpine-treated guinea pigs as percentage variation from the control at concentration of 3 x 10E-6 M; format: functional; method in brief: as §1
[11] = species on record: Cavia porcellus; assay: Effect on the frequency rate of spontaneously beating atria from Reserpine-treated guinea pigs as percentage variation from the control at concentration of 10E-6 M; format: functional; method in brief: as §1
[12] = species on record: Cavia porcellus; assay: Effect on the contractile force of spontaneously beating atria from Reserpine-treated guinea pigs as percentage variation from the control at concentration of 10E-6 M; format: functional; method in brief: as §1
[13] = species on record: Cavia porcellus; assay: Effect on the frequency rate of spontaneously beating atria from Reserpine-treated guinea pigs as percentage variation from the control at concentration of 10E-4 M; format: functional; method in brief: as §1
[14] = species on record: Cavia porcellus; assay: Effect on the contractile force of spontaneously beating atria from Reserpine-treated guinea pigs as percentage variation from the control at concentration of 3 x 10E-5 M; format: functional; method in brief: as §1
[15] = species on record: Cavia porcellus; assay: Compound was evaluated for its effect on the frequency rate of spontaneously beating atria from Reserpine-treated guinea pigs as percentage variation from the control at different concentration of 3 x 10E-5 M; format: functional; method in brief: as §1
[16] = species on record: Cavia porcellus; assay: Compound was evaluated for its effect on the frequency rate of spontaneously beating atria from Reserpine-treated guinea pigs as percentage variation from the control at different concentration of 10E-3 M; format: functional; method in brief: as §1
[17] = species on record: Cavia porcellus; assay: Compound was evaluated for its effect on the frequency rate of spontaneously beating atria from Reserpine-treated guinea pigs as percentage variation from the control at different concentration of 10E-5 M; format: functional; method in brief: as §1
[18] = species on record: Cavia porcellus; assay: Compound was evaluated for its effect on the frequency rate of spontaneously beating atria from Reserpine-treated guinea pigs as percentage variation from the control at different concentration of 3 x 10E-4 M; format: functional; method in brief: as §1
[19] = species on record: Cavia porcellus; assay: Compound was evaluated for its effect on the frequency rate of spontaneously beating atria from Reserpine-treated guinea pigs as percentage variation from the control at different concentration of 10E-4 M; format: functional; method in brief: as §1
[20] = species on record: Cavia porcellus; assay: Inotropic effect in electrically driven left atrium from reserpine-treated guinea pigs at concentration of 10E-6 M; format: functional, Cardiac atrium
Method in brief: (§2)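 Electrically driven left atrium from reserpine-treated guinea pigs (tyramine-unresponsive), 29 °C, pH 7.5, resting tension […], 90 min equilibration. Compound dissolved in DMSO and added cumulatively, 5 min per step. Where used, adenosine deaminase was preincubated 20 min, and basal force was taken after ADA addition. Developed tension given as % change over control. Mean ± SEM of six assays.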

[21] = species on record: Cavia porcellus; assay: Inotropic effect in electrically driven left atrium from reserpine-treated guinea pigs at concentration of 10E-3 M; format: functional, Cardiac atrium; method in brief: as §2
[22] = species on record: Cavia porcellus; assay: Inotropic effect in electrically driven left atrium from reserpine-treated guinea pigs at concentration of 3 x 10E-6 M; format: functional, Cardiac atrium; method in brief: as §2
[23] = species on record: Cavia porcellus; assay: Inotropic effect in electrically driven left atrium from reserpine-treated guinea pigs at concentration of 3 x 10E-4 M; format: functional, Cardiac atrium; method in brief: as §2
[24] = species on record: Cavia porcellus; assay: Inotropic effect in electrically driven left atrium from reserpine-treated guinea pigs at concentration of 10E-4 M; format: functional, Cardiac atrium; method in brief: as §2
[25] = species on record: Cavia porcellus; assay: Inotropic effect in electrically driven left atrium from reserpine-treated guinea pigs at concentration of 3 x 10E-5 M; format: functional, Cardiac atrium; method in brief: as §2
[26] = species on record: Cavia porcellus; assay: Inotropic effect in electrically driven left atrium from reserpine-treated guinea pigs at concentration of 10E-5 M; format: functional, Cardiac atrium; method in brief: as §2

Row | SMILES | Variation [1] | Variation [2] | Variation [3] | Variation [4] | Variation [5] | Variation [6] | Variation [7] | Variation [8] | Variation [9] | Variation [10] | Variation [11] | Variation [12] | Variation [13] | Variation [14] | further results
1 | COCc1nc(N(C)C)ncc1C(=O)OC | 11.14% | 2.85% | 18.95% | 3.57% | 25.41% | 11.43% | 7.14% | 0% | 16.95% | 6.93% | 0% | 3.04% | 7.14% | 14.95% | 
2 | Cc1nc(N(C)C)ncc1C(=O)O | 5.18% | 9.67% | 15.77% | 3.22% | 21.96% | -3.12% | 6.45% | 6.45% | 10.82% | 3.77% | 0% | 0% | 3.22% | 8.62% | 
3 | CN(C)c1ncc(C(=O)O)c(C(C)(C)C)n1 | 9.67% |  | 14.21% |  | 18.64% |  |  | 3.33% | 13.23% | 7.58% | 0% | 3.51% |  | 12.51% | Variation [15]: 3.33%; Variation [16]: 11.11%; Variation [17]: 3.33%; Variation [18]: 7.42%; Variation [19]: 3.71%
4 | Cc1ccnc(N(C)C)n1 | 8.9% | 0% | 22.47% | 0% | -36.67% | -17.34% | -6.25% | 0% | 19.04% | 2.27% | 0% | 0% | 0% | 16.76% | 
5 | CN(C)c1ncc(C(=O)O)c(C(F)(F)F)n1 | 9.45% | -2.85% | 14.96% | -3.03% | 9.52% | -14.28% | -9.09% | 0% | 14.03% | 6.15% | 0% | 2.25% | -3.03% | 13.44% | 
6 | CN(C)c1nccc(Cc2ccccc2)n1 | 9.18% | 3.03% | -46.99% | 3.03% | -57.09% | -12.12% | -9.09% | 0% | -32.51% | 10.71% | 0% | 6.43% | -3.03% | 3.17% | 
7 | CCOC(=O)c1cnc(N(C)C)nc1C(=O)OCC | 0.54% | -4.76% | -76.47% | -7.41% | -100% | -100% | -55.55% | 0% | -48.31% | 2.18% | 0% | 0% | -40.77% | -5.33% | 
8 | CCCc1ccnc(N(C)C)n1 | 3.15% | -26.31% | -73.58% | -31.58% | -91.86% | -52.63% | -52.63% | -5.29% | -64.06% | 7.18% | 0% | 0% | -52.63% | -10.63% | 
9 | Nc1cc(-c2ccncc2)c[nH]c1=O [INAMRINONE] | 0.52% | 0% | 19.03% | 1.5% | 23.12% | 9.87% | 7.2% | 0% | 10.22% | 0% | 0% | 0% | 6.25% | 4.5% | 
10 | Cc1[nH]c(=O)c(C#N)cc1-c1ccncc1 [MILRINONE] | 16.31% | 15.22% | 45.62% | 27.09% | 31.09% | 37.2% | 42.85% | 0% | 37.77% | 0% | 0% | 0% | 34.16% | 30.32% | Variation [20]: 0%; Variation [21]: 42.89%; Variation [22]: 9.31%; Variation [23]: 45.61%; Variation [24]: 35.61%; Variation [25]: 22.81%; Variation [26]: 13.25%
